In the library only some 2.4% were active in any assay of this set; here they are far more common.
697 NFkB inh: inhibitors of the PMA/ionomycin-induced NF-kB reporter in 697 B cells; 697 B-cell NF-kB luciferase reporter, 16 h; inhibition, % at 4 µM; 330,000 tested, 0.33% active; AID 435022; in the data active = inhibition above about 35%
NR2E3 ag-1: human photoreceptor-specific nuclear receptor agonism | inhibition of corepressor binding, % at 3.98 µM | 360,000 tested, 0.35% active | CHO-S Gal4-NCOR/VP16-NR2E3 two-hybrid, luciferase;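 active = inhibition above the mean of all tested compounds plus 3 SD, cut at about 70% in these data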;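 also: 0% = DMSO with NR2E3 transfected cells and 100% = cells lacking NR2E3 construct; higher means lower luciferase signal from less NR2E3 corepressor binding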
Target sequence (Q9Y5X4 whole entry, looked up, the tested form may be a part): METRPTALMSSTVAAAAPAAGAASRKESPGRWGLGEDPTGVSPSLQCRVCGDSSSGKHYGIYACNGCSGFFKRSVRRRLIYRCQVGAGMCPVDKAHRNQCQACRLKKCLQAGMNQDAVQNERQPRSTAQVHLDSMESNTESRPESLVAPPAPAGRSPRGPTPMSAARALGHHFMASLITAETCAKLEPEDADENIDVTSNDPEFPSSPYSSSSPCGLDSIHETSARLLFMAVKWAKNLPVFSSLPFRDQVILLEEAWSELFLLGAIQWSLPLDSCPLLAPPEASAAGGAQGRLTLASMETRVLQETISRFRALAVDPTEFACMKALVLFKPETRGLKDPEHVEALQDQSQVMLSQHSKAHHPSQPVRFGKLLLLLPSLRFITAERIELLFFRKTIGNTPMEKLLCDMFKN
NR2E3 ag-2: agonists of human nuclear receptor NR2E3; Q9Y5X4; GST-NR2E3/biotin-RetCOR TR-FRET, 1536-well; inhibition of corepressor binding, % at 4.78 µM; 320,000 tested, 0.12% active; AID 2300;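 active = percent inhibition above the cutoff of mean plus 3 SD of all tested compounds, set per screening campaign, cut at about 20% in these data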;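 also: 0% = DMSO wells and 100% = biotin wells as full block of FRET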
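Format: 1536-well format; test system: GST-NR2E3 and biotin-RetCOR proteins; read-out basis: percent inhibition of TR-FRET ratio; timing: 5 h incubation at 4 °C; detection: time-resolved FRET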
Jurkat NFkB inh: lowers PMA/ionomycin-induced NF-kB signal in Jurkat cells; PMA/ionomycin-induced NF-kB luciferase reporter, luminescence; inhibition, % at 4 µM; 330,000 tested, 0.53% active; AID 435003; in the data active = inhibition above about 50%
MPTP inh: inhibitors of mitochondrial permeability transition pore. AID 602449. inhibition, % at 10 µM. isolated mouse mitochondria, Ca2+ swelling absorbance, 30 min. 360,000 tested, 1.4% active;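 active = inhibition of 50% or more, scaled per plate between neutral and stimulator controls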;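 also: 0% = DMSO wells given calcium and 100% = 1 mM EGTA wells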
aDG glyco up: alpha-DG glycosylation activation; Pro5-aDG cells, alpha-DG glycosylation AlphaScreen (IIH6); 0% Pro5, 100% B10-LARGE cell signal; AID 624168; activation, % at 10 µM; 360,000 tested, 0.22% active;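 active = activation of at least 8% versus controls, or a plate z-score of at least 8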;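 also: Pro5 are CHO cells carrying HIG-tagged alpha-DG that lacks glycosylation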
Jurkat NFkB conf: inhibitors of the PMA/ionomycin-induced NF-kB reporter in Jurkat cells, retest; 2,700 tested, 27% active; AID 435020; shares compounds with Jurkat NFkB inh; inhibition, % at 4 µM; Jurkat NF-kB luciferase, 16 h;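 active = inhibition reaching about 45% at 4 µM in either replicate, limit read from the data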;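 also: plate controls were PMA/ionomycin stimulated DMSO wells for no effect and unstimulated DMSO wells for full effect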
* hit, by the source's call; . = no result given.

SMILES | 697 NFkB inh | NR2E3 ag-1 | NR2E3 ag-2 | Jurkat NFkB inh | MPTP inh | aDG glyco up | Jurkat NFkB conf
Cc1ccc(C(=O)c2cc([N+](=O)[O-])ccc2N2CCOCC2)cc1C | -75 | -34 | 3 | 66* | 1 | 0 | 51*
O=C(Nc1ccccc1)c1ncoc1-c1ccc(Cl)cc1 | -14 | -14 | 2 | -32 | 0 | 0 | .
O=C(N/N=C/c1c[nH]c2ccccc12)C1COc2ccccc2O1 (stereo not given) | -1 | -41 | 0 | 53* | 0 | 0 | 1
CC1=NN(C(C#N)c2ccc(F)cc2)C(c2ccccc2)C1 (stereo not given) | 4 | -12 | 0 | -4 | 0 | 0 | .
O=c1[nH]c(SCc2ccc(OC(F)(F)F)cc2)nc2c1CCC2 | . | -2 | . | . | 0 | 0 | .
NC(=O)c1ccccc1NC(=O)c1ccc2ccccc2c1 | -224 | -90 | 0 | -175 | 0 | 0 | -105
COc1cc(CNCCO)cc(Br)c1OCc1ccccc1Cl | 8 | 0 | 0 | 12 | 10 | 2 | .
C(=NN1CCCCCC1)c1cccc2ccccc12 | . | 6 | . | . | 0 | 0 | .
CCCS(=O)(=O)N1CCN=C1SCc1ccc(F)cc1 | 4 | -15 | 0 | 14 | -2 | 0 | .
OCC1CCCN(Cc2cn(Cc3ccccc3)nc2-c2cc3ccccc3o2)C1 (stereo not given) | 14 | 19 | 1 | -17 | -4 | 1 | .
COc1ccc(CCC(=O)Nc2ccc(C(=O)c3ccncc3)cc2)cc1 | 9 | -39 | . | 3 | 0 | 0 | .
Nc1nc(-c2ccccc2)nc2sc3c(c12)CCCC3 | -244 | -164 | -2 | -162 | 0 | 0 | -156
Cc1ccc(NC(=O)/C(C#N)=C/c2cn(CC(=O)NCc3ccco3)c3ccccc23)cc1C | 9 | -19 | 1 | -22 | 4 | 0 | .
CCn1c2ccccc2c2cc(Nc3cc(C)nc4ncnn34)ccc21 | -197 | 27 | 1 | 65* | -1 | 0 | 49*
O=C(Nc1ccccc1C(F)(F)F)c1cc2ccccc2o1 | -189 | -138 | 0 | -152 | 0 | 0 | -81
O=C(O)c1cccnc1SCc1cccc(Cl)c1 | 11 | -24 | 2 | 12 | 0 | 0 | .
O=C(Nc1ccc(Cl)cc1Cl)c1ccc2c(c1)OCCO2 | -241 | -196 | 0 | -167 | -1 | 2 | -95
C=C(C)COc1ccc(-c2[nH]ncc2-c2ccc(Br)cc2)c(O)c1 | -22 | -30 | -3 | 59* | 10 | 0 | 8
Cc1c(C(=O)OCc2ccccc2)[nH]c2c1C(=O)CC(c1ccco1)C2 (stereo not given) | -8 | 11 | 3 | 63* | 1 | 0 | 39
COc1ccc(/C=N\NC(=O)c2ccccc2F)cc1COc1ccc(F)cc1F | -6 | -7 | 1 | 61* | 0 | 0 | 44
O=[N+]([O-])c1ccc(S(=O)(=O)Nc2ccncc2)cc1 | 16 | -20 | -3 | 15 | 0 | 0 | .
O=C1C=C(c2ccc3cc[nH]c3c2)C[C@@H](c2ccc3c(c2)OCO3)C1 | -24 | -28 | 1 | 53* | 2 | 0 | 19
Cc1c(C(=O)N/N=C/c2c(O)ccc3ccccc23)nnn1-c1nonc1N | 20 | 0 | 2 | 55* | 0 | 0 | 76*
Cc1ccc(C)c(C(=O)CN2C(=O)NC3(CCC(C)CC3)C2=O)c1 (stereo not given) | -68 | -10 | 0 | 64* | 0 | 0 | 8
CC(=O)c1ccc(N2CCN(C(=O)C3CCCN(S(=O)(=O)c4c(C)[nH]c(=O)[nH]c4=O)C3)CC2)cc1 (stereo not given) | 6 | 3 | 1 | -2 | 0 | 0 | .
SMILES | 697 NFkB inh | NR2E3 ag-1 | NR2E3 ag-2 | Jurkat NFkB inh | MPTP inh | aDG glyco up | Jurkat NFkB conf
COc1ccccc1NC(=O)c1nc[nH]c1C(=O)Nc1ccccc1OC | -13 | -44 | -1 | 51* | 1 | 0 | 10
COc1nc(-c2ccccc2)cc(-c2ccc3c(c2)OCO3)c1C#N | -29 | -2 | -4 | 57* | 1 | 0 | 11
COc1ccc(NC(=O)C(Cc2ccccc2)n2cccc2)c(OC)c1 (stereo not given) | 17 | -5 | 1 | -5 | 1 | 0 | .
O=C(CSCC(=O)Nc1ccccc1)N/N=C/c1c(O)ccc2ccccc12 | 17 | -16 | 0 | 63* | 2 | 1 | 37
COc1cc(Nc2ccc(C)cc2)c([N+](=O)[O-])nc1[N+](=O)[O-] | -52 | -39 | 3 | 58* | 0 | 0 | 50*
COc1cccc(/C=N/Nc2ncnc3c2ncn3Cc2ccccc2)c1O | -34 | 16 | -1 | 63* | 0 | 2 | 67*
CC(=C/c1ccccc1)/C=N/NC(=O)c1cccs1 | -206 | -158 | 0 | -171 | 3 | 0 | -102
CC(=O)c1c(-c2ccc(Cl)cc2)c2ccccc2[nH]c1=O | 2 | -9 | 5 | 7 | 3 | 0 | .
COc1ccc(N2CC(C(=O)N/N=C/c3ccc(C)cc3)CC2=O)cc1 (stereo not given) | -37 | -36 | -2 | 55* | 2 | 0 | 18
Nc1ccc2oc(-c3cccc(Br)c3)nc2c1 | -182 | -67 | 3 | -177 | 1 | 0 | -38
C=CCNC(=O)C(C)N1c2cccc3cccc(c23)S1(=O)=O (stereo not given) | -9 | 21 | 0 | 4 | 0 | 0 | .
CCc1ccc(Nc2cc(C)nc3ncnn23)cc1 | 12 | 17 | 2 | 8 | 1 | 0 | .
CCOC(=O)COc1cccc2c(=O)n(CC(=O)NCc3ccc(F)cc3)ccc12 | -14 | -7 | 0 | 72* | 1 | 0 | 53*
CC(C)(C)c1ccc(Oc2ccc(NC(=O)c3ccco3)cn2)cc1 | -143 | 46 | -1 | 53* | 8 | 0 | 40
Clc1ccc(OCc2nc(-c3ccncc3)no2)c(Br)c1 | -196 | -178 | 5 | -166 | -1 | 0 | -96
Cc1ccc(O)c(NC(=O)CCC2CCCCC2)c1 | 3 | -69 | 3 | 64* | 1 | 0 | 40
Cc1ccc(C(=O)c2cc([N+](=O)[O-])ccc2N2CCCCC2)cc1C | -34 | 1 | 1 | 63* | 2 | 0 | 42
Cc1cc(O)c(-c2cc(C(=O)Nc3cccnc3)[nH]n2)cc1C | -41 | -88 | 0 | -178 | 5 | 0 | -114
CC(C)c1ccc(NC(=O)c2cccc(Br)c2)cc1 | -207 | -114 | 1 | -234 | 46 | 0 | -106

Screens as filed in PubChem.
